# Reference: ChEMBL document CHEMBL1141343, “Scalarane sesterterpenes from a marine sponge of the genus Spongia and their FXR antagonistic activity” (J Nat Prod, 2007)
# Active and inactive are the calls of the source. No cut-off for these calls is given here.
# Biological target: T1, Bile acid receptor (Homo sapiens, UniProt Q96RI1)
# T1 sequence (Q96RI1 whole entry): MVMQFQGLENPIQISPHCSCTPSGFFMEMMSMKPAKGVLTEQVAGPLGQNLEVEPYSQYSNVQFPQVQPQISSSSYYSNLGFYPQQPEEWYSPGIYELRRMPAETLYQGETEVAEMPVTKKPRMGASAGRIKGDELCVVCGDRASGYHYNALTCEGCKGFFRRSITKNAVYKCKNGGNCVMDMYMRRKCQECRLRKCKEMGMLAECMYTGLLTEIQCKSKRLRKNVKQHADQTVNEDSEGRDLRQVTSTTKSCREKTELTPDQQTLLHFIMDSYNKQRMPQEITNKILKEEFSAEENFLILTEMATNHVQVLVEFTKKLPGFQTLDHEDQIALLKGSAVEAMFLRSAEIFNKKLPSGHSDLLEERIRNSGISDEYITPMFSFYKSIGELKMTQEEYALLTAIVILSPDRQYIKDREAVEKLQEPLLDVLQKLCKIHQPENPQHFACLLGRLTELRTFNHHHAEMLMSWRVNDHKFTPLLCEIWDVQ
# Experiment: Antagonist activity at human FXR expressed in monkey CV1 cells after 24 hrs by ecdysone receptor response element-driven luciferase reporter assay
# Type: functional, cell-based, CV-1
# Conditions: not given
# Method in brief: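 Full-length human FXR, EcRE-driven luciferase reporter and β-galactosidase plasmid cotransfected into CV-1 cells, seeded 24 h beforehand in DMEM with 10% lipid-depleted FBS at 37 °C, 5% CO2. After a further 24 h, cells were exposed to compound or DMSO vehicle with 50 µM CDCA. Harvest was at 24 h, with luciferase normalized to β-galactosidase. Triplicate wells, three repeats.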
row,SMILES,IC50
1,CC1(C)CCC[C@]2(C)[C@H]3C[C@@H](O)[C@]4(C)[C@H]5COC(=O)C5=CC[C@H]4[C@]3(C)CC[C@@H]12,31.6 µM
2,C[C@]1(CO)CCC[C@]2(C)[C@H]3C[C@@H](O)[C@]4(C)[C@H]5COC(=O)C5=CC[C@H]4[C@]3(C)CC[C@@H]12,> 100 µM
3,CC(=O)O[C@@H]1C[C@@H]2[C@@]3(C)CCCC(C)(C)[C@@H]3CC[C@@]2(C)[C@@H]2CC=C3C(=O)O[C@@H](O)[C@@H]3[C@@]12C,60.4 µM
4,C[C@@]1(CO)CCC[C@]2(C)[C@H]3C[C@@H](O)[C@]4(C)[C@H]5COC(=O)C5=CC[C@H]4[C@]3(C)CC[C@@H]12,2.4 µM
5,CC1(C)CCC[C@]2(C)[C@H]3C[C@@H](O)[C@]4(C)[C@@H]5C(=CC[C@H]4[C@]3(C)CC[C@@H]12)C(=O)O[C@H]5O,75 µM
6,CO[C@@H]1OC(=O)C2=CC[C@H]3[C@]4(C)CC[C@H]5C(C)(C)CCC[C@]5(C)[C@H]4C[C@@H](O)[C@]3(C)[C@H]21,24 µM

# Test system: not listed separately
# Experiment: Cytotoxicity against monkey CV1 cells after 24 hrs by MTT assay
# Type: cell-based
# Conditions: Chlorocebus aethiops, CV-1, 24 h
# Method in brief: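 CV-1 monkey kidney cells plated in DMEM with 10% FBS at 37 °C, 5% CO2, grown 24 h, then exposed to compounds at a range of concentrations for 24 h. MTT at 1 mg/mL added for 1 h at 37 °C. Formazan dissolved in DMSO and absorbance read at 450 nm. Each experiment repeated more than three times.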
row,SMILES,IC50
1,CC1(C)CCC[C@]2(C)[C@H]3C[C@@H](O)[C@]4(C)[C@H]5COC(=O)C5=CC[C@H]4[C@]3(C)CC[C@@H]12,41.4 µM
2,C[C@]1(CO)CCC[C@]2(C)[C@H]3C[C@@H](O)[C@]4(C)[C@H]5COC(=O)C5=CC[C@H]4[C@]3(C)CC[C@@H]12,> 100 µM
3,CC(=O)O[C@@H]1C[C@@H]2[C@@]3(C)CCCC(C)(C)[C@@H]3CC[C@@]2(C)[C@@H]2CC=C3C(=O)O[C@@H](O)[C@@H]3[C@@]12C,75.1 µM
4,C[C@@]1(CO)CCC[C@]2(C)[C@H]3C[C@@H](O)[C@]4(C)[C@H]5COC(=O)C5=CC[C@H]4[C@]3(C)CC[C@@H]12,49.4 µM
5,CC1(C)CCC[C@]2(C)[C@H]3C[C@@H](O)[C@]4(C)[C@@H]5C(=CC[C@H]4[C@]3(C)CC[C@@H]12)C(=O)O[C@H]5O,77.2 µM
6,CO[C@@H]1OC(=O)C2=CC[C@H]3[C@]4(C)CC[C@H]5C(C)(C)CCC[C@]5(C)[C@H]4C[C@@H](O)[C@]3(C)[C@H]21,48 µM

# Biological target: T2, Bile acid receptor (Homo sapiens) (UniProt Q96RI1)
# T2 sequence (whole entry): T1 sequence (Q96RI1 whole entry)
# Experiment: Inhibition of CDCA-mediated interaction between FXR ligand binding domain and SRC1 at 25 uM by SPR spectroscopy
# Conditions: not given
# Method in brief: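 Human FXR LBD (4 µM) preincubated 1 h with compound plus 50 µM CDCA, then injected for 120 s over an immobilized SRC-1 coactivator peptide surface, followed by a 120 s buffer wash. Biacore SPR, 25 °C.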
row,SMILES,Activity
1,CC1(C)CCC[C@]2(C)[C@H]3C[C@@H](O)[C@]4(C)[C@H]5COC(=O)C5=CC[C@H]4[C@]3(C)CC[C@@H]12,Active
2,CC(=O)O[C@@H]1C[C@@H]2[C@@]3(C)CCCC(C)(C)[C@@H]3CC[C@@]2(C)[C@@H]2CC=C3C(=O)O[C@@H](O)[C@@H]3[C@@]12C,Active
3,CC1(C)CCC[C@]2(C)[C@H]3C[C@@H](O)[C@]4(C)[C@@H]5C(=CC[C@H]4[C@]3(C)CC[C@@H]12)C(=O)O[C@H]5O,Active
4,CO[C@@H]1OC(=O)C2=CC[C@H]3[C@]4(C)CC[C@H]5C(C)(C)CCC[C@]5(C)[C@H]4C[C@@H](O)[C@]3(C)[C@H]21,Active
